Measurements reported in ChEMBL document CHEMBL1125484, “Nonpeptide angiotensin II receptor antagonists: synthetic and computational chemistry of N-[[4-[2-(2H-tetrazol-5-yl)-1-cycloalken-1-yl]phenyl]methyl]imidazole derivatives and their in vitro activity” (J Med Chem, 1992).

What was measured:
[1] = Partition coefficient (logP); format: physicochemical; settings: octanol/water
[2] = species: Oryctolagus cuniculus; assay: pA2 value was determined by the compound's ability to antagonize the AII-induced contraction of rabbit aorta rings.; format: functional; settings: read-out: pA2 (converted)
Procedure, shortened: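 Thoracic aorta rings (3 mm) from New Zealand white rabbits were held in 37 °C physiological salt solution aerated with 95% O2/5% CO2, and isometric tension was recorded. A cumulative AII curve (10^-10 to 10^-7 M) was run, the tissue washed, and the compound added in DMSO for 30 min before the AII curve was repeated. Responses were expressed as % of control maximum, with EC50s from four-parameter logistic fits.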

[3] = target: T1, Type-1 angiotensin II receptor B (Rattus norvegicus, UniProt P29089); assay: Concentration required to inhibit binding of radioligand [125I]AII to angiotensin II receptor, type 1 in rat adrenal glomerulosa tissue
T1 sequence (P29089 whole entry): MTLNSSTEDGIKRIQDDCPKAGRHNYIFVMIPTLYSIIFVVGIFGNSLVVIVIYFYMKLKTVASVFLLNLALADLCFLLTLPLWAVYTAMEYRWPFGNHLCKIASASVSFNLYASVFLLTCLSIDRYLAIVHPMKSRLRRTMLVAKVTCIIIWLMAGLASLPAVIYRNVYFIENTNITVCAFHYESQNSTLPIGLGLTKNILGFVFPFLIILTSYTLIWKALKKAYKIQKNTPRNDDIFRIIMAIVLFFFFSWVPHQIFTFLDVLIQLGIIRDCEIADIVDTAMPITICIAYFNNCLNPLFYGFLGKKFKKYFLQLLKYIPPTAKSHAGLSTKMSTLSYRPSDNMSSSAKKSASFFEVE
Procedure, shortened: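 Buffer was 50 mM Tris, 120 mM NaCl, 5 mM MgCl2, 1 mM DTT and 0.05% BSA, with 8–15 μg protein. Antagonists were tested at 10 nM–100 μM, and nonspecific binding was defined with 0.1 μM [Sar1,Ile8]AII. Bound ligand was filtered and gamma-counted in triplicate. IC50 was taken from the linear portion of the displacement curve.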

logP [1]	IC50 [3] [µM]	SMILES	Kb [2] [µM]
4.34		CCCCc1nc(Cl)c(CO)n1Cc1ccc(C2=C(c3nnn[nH]3)CCCC2)cc1	0.129
5.37	0.39	CCCCc1nc(Cl)c(C(=O)O)n1Cc1ccc(C2=C(c3nn[nH]n3)CCCCC2)cc1	0.012
4.9	2.8	CCCCc1nc(Cl)c(CO)n1Cc1ccc(C2=C(c3nn[nH]n3)CCCCC2)cc1	0.468
4.81	0.4	CCCCc1nc(Cl)c(C(=O)O)n1Cc1ccc(C2=C(c3nn[nH]n3)CCCC2)cc1	0.00407
4.25	0.31	CCCCc1nc(Cl)c(C(=O)O)n1Cc1ccc(C2=C(c3nnn[nH]3)CCC2)cc1	0.0145
3.78	3.5	CCCCc1nc(Cl)c(CO)n1Cc1ccc(C2=C(c3nnn[nH]3)CCC2)cc1	0.355
4.92		CCCCc1nc(Cl)c(C(=O)O)n1Cc1ccc(-c2ccccc2-c2nn[nH]n2)cc1 [CARBOXYLIC ACID METABOLITE]	0.000234
4.45		CCCCc1nc(Cl)c(CO)n1Cc1ccc(-c2ccccc2-c2nnn[nH]2)cc1 [LOSARTAN]	0.0038
